One data set is filed under the species Rattus norvegicus. In words: Selectivity index, ratio of IC50 for rat MAO-A to IC50 for rat MAO-B. Summed up: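 Ratio of IC50 values from rat brain mitochondrial radioenzymatic assays: MAO-A with [14C]5-HT 5 μM, 30 min, and MAO-B with [14C]PEA 0.5 μM, 10 min. Both after 30 min preincubation with compound at 37 °C.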
Data set [1] in a line: Dissociation constant, pKa by potentiometric titration. The class given is physicochemical. A digest of the protocol: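 5 × 10^-4 M sample in 0.15 M KCl acidified to pH 1.8 with 0.5 M HCl, then titrated to pH 12.2 with carbonate-free 0.5 M KOH. Run at 25 ± 0.5 °C under slow argon flow, with a blank titration for standardization. pKa taken from the Bjerrum difference curve.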

A short description of data set [2]: Octanol-water partition coefficient, log P by potentiometric titration. The class given is physicochemical.
Data set [3] can be described thus: Aqueous solubility at pH 7.4 by turbidimetric method. The class given is physicochemical. Particulars: aqueous solution. A digest of the protocol: (§1)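 DMSO stock of compound added in 2 μL portions, about 10 additions, to 50 mM Tris-HCl pH 7.4 or 50 mM acetate pH 3.0 at room temperature, final DMSO below 5%. Precipitation read as light-scattering absorbance rise at 600-820 nm. Solubility limit taken from a bilinear fit of absorbance against DMSO volume. Three independent assays, mean ± SEM.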

Data set [4] is described as follows: Aqueous solubility at pH 3.0 by turbidimetric method. The class given is physicochemical. Particulars: aqueous solution. Summed up: as §1
Data set [5] is described as follows: Permeability across PAMPA membrane assessed as amount of drug reaching acceptor compartment at 2.5 mM by HDM-PAMPA assay. Particulars: 2500 µM. The data set is classed as ADME. Summed up: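 Hexadecane artificial membrane (0.75 μL per well, applied as 5% v/v in hexane, hexane evaporated) on polycarbonate filters; donor and acceptor in 0.1 M phosphate buffer pH 6.8 with 5% DMSO (iso-pH); 5 h at room temperature, shaking at 75 rpm; quadruplicate. Donor and acceptor concentrations read by UV at λmax. Retention, CA(t)/CD(0) and Pe calculated by the stated equations, τLAG neglected; membrane integrity checked by electrical resistance.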
A general note: The PAMPA barrier holds no transporters, so it reflects passive diffusion.

Data set [6] has as its system Mus musculus. In words: Ex vivo inhibition of MAO-B in C57Bl mouse brain at 3 mg/kg, po or 3 mg/kg, ip after 1 hr by radioenzymatic assay. The data set is classed as functional, organism-based. A digest of the protocol:
(§2)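 C57Bl mice (n = 6 per group) dosed orally or intraperitoneally at 3 mg/kg and killed 1 h later. Brains homogenized in 0.1 M phosphate pH 7.40. MAO-A ([14C]5-HT) and MAO-B ([14C]PEA) activities measured by radioenzymatic assay. Mean ± SEM, ANOVA with Dunnett's test.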

The test system of data set [7] is Mus musculus. In words: Ex vivo inhibition of MAO-A in C57Bl mouse brain at 3 mg/kg, po or 3 mg/kg, ip after 1 hr by radioenzymatic assay. The class given is functional, organism-based. A digest of the protocol:
as §2

Data set [8] deals with Mus musculus. Put plainly: Ex vivo inhibition of MAO-B in C57Bl mouse brain at 0.5 mg/kg, po after 30 mins by radioenzymatic assay. Also noted: scale not given: the % may be the effect or the level left. The data set is classed as functional. Summed up:
(§3)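 C57Bl mice (n = 6 per group) given 0.5 mg/kg orally and killed at 0.5, 1, 2, 4, 8 or 16 h. Brain homogenates in 0.1 M phosphate pH 7.40 assayed radioenzymatically for MAO-B with [14C]PEA. Mean ± SEM, ANOVA with Dunnett's test.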

Data set [9] has as its system Mus musculus. In words: Ex vivo inhibition of MAO-B in C57Bl mouse brain at 0.5 mg/kg, po after 2 hrs by radioenzymatic assay. Further details: scale not given: the % may be the effect or the level left. The data set is classed as functional. Summed up:
as §3

For data set [10], the species on record is Mus musculus. Put plainly: Ex vivo inhibition of MAO-B in C57Bl mouse brain after 1 hr by radioenzymatic assay. The class given is functional.
A further data set concerns the target Cytochrome P450 2C9 (Homo sapiens, UniProt P11712). Put plainly: Inhibition of human recombinant CYP2C9. The class given is ADME. Summed up:
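Recombinant human CYP supersomes were incubated at 37 C in incubation/NADPH regenerating buffer with isoform-specific substrates that turn fluorescent on metabolism. The substrate was 3-cyano-7-ethoxycoumarin for CYP1A2 and 7-methoxy-4-trifluoromethylcoumarin for CYP2C9. Fluorescence was read at the appropriate excitation/emission wavelengths, with a literature inhibitor as positive control in each assay.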

For another data set, the target named is Cytochrome P450 2D6 (Homo sapiens, UniProt P10635). Put plainly: Inhibition of human recombinant CYP2D6. The class given is ADME. Summed up:
(§4)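 Human recombinant CYP isoenzymes (supersomes) were incubated at 37 C with the test compound in incubation/NADPH-regenerating buffer plus a fluorogenic substrate. The substrate was 3-[2-(N,N-diethyl-N-methylammonium)ethyl]-7-methoxy-4-methylcoumarin for CYP2D6 and 7-methoxy-4-phenylcoumarin for CYP2E1. Fluorescent product was read at isoform-appropriate wavelengths, with a literature inhibitor as positive control. IC50 came from nonlinear regression of at least seven concentrations, each in duplicate.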

A further data set addresses Cytochrome P450 2E1 (Homo sapiens, UniProt P05181). In words: Inhibition of human recombinant CYP2E1. The class given is ADME. Summed up:
as §4

A further data set concerns the target Cytochrome P450 3A4 (Homo sapiens, UniProt P08684). In words: Inhibition of human recombinant CYP3A4. The class given is ADME. A digest of the protocol: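 Human recombinant CYP supersomes incubated at 37 °C with compound in NADPH-regenerating buffer, with fluorogenic substrates: 3-cyano-7-ethoxycoumarin for CYP2C19, […] for CYP3A4. Fluorescence read on a plate reader. Known isoform inhibitors run as positive controls in every assay.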

For data set [11], the system named is SH-SY5Y. Put plainly: Cytotoxicity against human SH-SY5Y cells assessed as cellular damage up to 10 uM after 24 hrs by MTS assay. The data set is classed as functional, cell-based. Summed up: (§5)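 Human neuroblastoma SH-SY5Y cells kept in DMEM with 10% heat-inactivated FBS. Seeded at 6.25 × 10^4/cm2 and grown 72 h to subconfluence. Switched to serum-free neurobasal medium 30 min before compound, then 24 h at 37 °C with 1, 3, 10, 30 or 100 μM compound. Viability read by colorimetric MTS assay.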
A general note: Formazan colour is commonly taken as a measure of viable cells.

Data set [12] relates to SH-SY5Y. In words: Cytotoxicity against human SH-SY5Y cells after 24 hrs by MTS assay. The class given is functional, cell-based. Summed up: as §5
The target in data set [13] is Amine oxidase [flavin-containing] B (Homo sapiens) (UniProt P27338). In words: Inhibition of MAO-B in human platelet rich plasma by radioenzymatic assay.
Chain of Amine oxidase [flavin-containing] B (Homo sapiens) (P27338 whole entry, looked up): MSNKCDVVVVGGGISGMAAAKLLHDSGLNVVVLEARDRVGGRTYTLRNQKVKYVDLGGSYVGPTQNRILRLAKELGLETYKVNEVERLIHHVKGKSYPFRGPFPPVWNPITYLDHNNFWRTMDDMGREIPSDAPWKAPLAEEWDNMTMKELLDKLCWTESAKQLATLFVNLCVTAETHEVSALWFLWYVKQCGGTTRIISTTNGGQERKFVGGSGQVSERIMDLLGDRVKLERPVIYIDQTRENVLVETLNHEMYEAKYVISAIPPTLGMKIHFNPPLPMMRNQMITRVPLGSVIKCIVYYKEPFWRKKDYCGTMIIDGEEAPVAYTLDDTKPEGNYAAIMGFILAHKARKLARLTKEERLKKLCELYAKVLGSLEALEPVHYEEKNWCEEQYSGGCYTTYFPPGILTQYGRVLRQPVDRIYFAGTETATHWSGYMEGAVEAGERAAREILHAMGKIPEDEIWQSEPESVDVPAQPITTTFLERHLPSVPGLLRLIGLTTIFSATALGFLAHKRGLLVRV

Molecules are shown by their SMILES. Activity calls are given as the source filed them. The calls are words filed in the database; no cut-off is given here.

Chain of Cytochrome P450 2E1 (P05181 whole entry): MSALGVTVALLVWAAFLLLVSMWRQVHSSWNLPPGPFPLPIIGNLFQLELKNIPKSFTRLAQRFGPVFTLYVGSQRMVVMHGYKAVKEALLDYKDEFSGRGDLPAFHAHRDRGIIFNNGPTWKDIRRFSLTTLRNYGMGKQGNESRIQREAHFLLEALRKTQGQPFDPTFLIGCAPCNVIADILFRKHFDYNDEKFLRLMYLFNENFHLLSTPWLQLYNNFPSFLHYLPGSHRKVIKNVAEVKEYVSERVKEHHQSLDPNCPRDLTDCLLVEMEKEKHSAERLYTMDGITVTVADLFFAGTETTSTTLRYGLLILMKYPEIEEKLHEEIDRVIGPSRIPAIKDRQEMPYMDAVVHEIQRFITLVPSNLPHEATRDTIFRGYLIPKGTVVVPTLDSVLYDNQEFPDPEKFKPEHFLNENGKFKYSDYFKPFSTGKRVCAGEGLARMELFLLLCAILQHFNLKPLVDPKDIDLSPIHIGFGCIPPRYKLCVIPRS
Chain of Cytochrome P450 2C9 (P11712 whole entry, canonical isoform): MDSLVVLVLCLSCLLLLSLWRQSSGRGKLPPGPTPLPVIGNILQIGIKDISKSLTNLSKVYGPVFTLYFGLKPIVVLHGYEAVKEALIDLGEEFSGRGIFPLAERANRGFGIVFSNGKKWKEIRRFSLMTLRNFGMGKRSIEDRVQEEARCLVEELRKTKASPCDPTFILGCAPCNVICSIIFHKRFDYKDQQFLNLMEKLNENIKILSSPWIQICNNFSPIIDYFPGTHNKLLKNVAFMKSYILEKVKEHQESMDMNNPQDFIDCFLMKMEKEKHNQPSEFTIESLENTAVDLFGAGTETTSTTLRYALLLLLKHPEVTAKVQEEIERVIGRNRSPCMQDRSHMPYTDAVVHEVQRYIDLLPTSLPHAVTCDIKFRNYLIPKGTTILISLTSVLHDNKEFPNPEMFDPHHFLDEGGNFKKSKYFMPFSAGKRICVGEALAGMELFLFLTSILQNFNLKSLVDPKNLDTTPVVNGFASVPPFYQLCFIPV
Chain of Cytochrome P450 3A4 (P08684 whole entry, canonical isoform): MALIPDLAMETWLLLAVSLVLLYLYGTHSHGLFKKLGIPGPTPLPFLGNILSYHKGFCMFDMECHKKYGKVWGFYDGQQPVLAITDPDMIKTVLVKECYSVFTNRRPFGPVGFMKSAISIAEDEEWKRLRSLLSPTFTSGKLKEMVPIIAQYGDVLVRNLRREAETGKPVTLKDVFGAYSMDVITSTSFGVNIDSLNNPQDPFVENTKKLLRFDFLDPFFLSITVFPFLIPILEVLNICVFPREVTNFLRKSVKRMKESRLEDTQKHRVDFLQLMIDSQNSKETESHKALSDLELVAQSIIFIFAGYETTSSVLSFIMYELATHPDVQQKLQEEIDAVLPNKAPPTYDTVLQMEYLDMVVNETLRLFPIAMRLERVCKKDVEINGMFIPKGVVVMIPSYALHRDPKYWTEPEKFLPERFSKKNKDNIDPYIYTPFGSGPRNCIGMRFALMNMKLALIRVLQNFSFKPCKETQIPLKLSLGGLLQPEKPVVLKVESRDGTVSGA
Chain of Cytochrome P450 2D6 (P10635 whole entry, canonical isoform): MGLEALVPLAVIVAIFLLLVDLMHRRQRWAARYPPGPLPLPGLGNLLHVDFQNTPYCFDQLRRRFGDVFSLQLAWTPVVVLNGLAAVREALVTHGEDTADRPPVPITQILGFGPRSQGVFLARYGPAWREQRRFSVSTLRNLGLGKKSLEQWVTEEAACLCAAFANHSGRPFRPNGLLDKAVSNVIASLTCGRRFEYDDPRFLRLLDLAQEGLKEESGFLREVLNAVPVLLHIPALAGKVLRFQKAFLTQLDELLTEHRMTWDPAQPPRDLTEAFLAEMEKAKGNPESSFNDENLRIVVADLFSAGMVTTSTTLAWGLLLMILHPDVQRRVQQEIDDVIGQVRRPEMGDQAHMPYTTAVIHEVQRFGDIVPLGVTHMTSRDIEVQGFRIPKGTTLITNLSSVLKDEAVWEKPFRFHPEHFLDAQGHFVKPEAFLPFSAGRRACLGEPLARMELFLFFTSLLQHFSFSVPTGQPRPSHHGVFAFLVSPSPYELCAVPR

On to `CNCc1cc(=O)oc2cc(OCc3cccc(Cl)c3)ccc12.CS(=O)(=O)O`, for which the Ratio IC50 in the data set listed under Rattus norvegicus stood at 457. In addition, in data set [1], the pKa was 7.18. Besides, in data set [2], the logP came to 2.49. Also, the figures for the kinetic solubility in [3] and in [4] were 52 µg/mL and 2820 µg/mL, respectively. For the same molecule, in data set [5], the permeability is 33.8%. For the same molecule, in the data set on Mus musculus [6], the result was Active. The result with Mus musculus [7] and in the data set with SH-SY5Y [11] was inactive. Besides, the Activity is recorded as 84% with Mus musculus [8] and 90% in the data set with Mus musculus [9]. The molecule also gave an ED50 in the data set filed under Mus musculus [10] of 0.24 mg/kg. In addition, the IC50 on Cytochrome P450 2C9 was over 5 µM; at Cytochrome P450 2D6, over 5 µM; at Cytochrome P450 2E1, over 5 µM; on Cytochrome P450 3A4, over 5 µM; in the data set with SH-SY5Y [12], 29.7 µM; in data set [13], 0.003 µM.

In general, pKa refers to the negative logarithm of the acid dissociation constant. One may read the logP as the decadic logarithm of the partition coefficient of the neutral form, usually between octanol and water. In general, solubility (kinetic) refers to solubility judged after dilution from a stock solution rather than from solid. What is called ED50 is the dose at which the effect has come halfway, by size or by number of responders. In general, IC50 refers to the concentration needed to halve the response being measured.

For the origin of these results see ChEMBL document CHEMBL1154599 (J Med Chem, 2009).
